Data on one molecule can be found in ChEMBL document CHEMBL4665779, “Novel 2-Substituted 3-Hydroxy-1,6-dimethylpyridin-4(1H)-ones as Dual-Acting Biofilm Inhibitors of Pseudomonas aeruginosa” (J Med Chem, 2020).

In experiment [1] the test system is Pseudomonas aeruginosa. Kind of experiment: Antibiofilm activity against Pseudomonas aeruginosa PAO1 assessed as inhibition of biofilm formation after 24 hrs by SYTO 9/propidium iodide staining based confocal microscopic analysis. Format: functional, organism-based. Particulars: dose microM 1.25-20, time 24.0 hrs. The method, boiled down: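 Biofilms were grown as in the crystal violet assay but on glass-bottom wells, with compound at 1.25–20 μM for 24 h at 37 °C against an untreated control. Wells were rinsed three times with PBS and stained for 15 min in the dark with 1 μM SYTO 9 and 10 μM propidium iodide. Confocal imaging used a 63× oil objective; triplicate.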

The subject of experiment [2] is Pseudomonas aeruginosa. Nature of the experiment: Inhibition of biofilm formation in multidrug resistant Pseudomonas aeruginosa 1167 at 10 uM relative to control. The class given is functional.
Experiment [3] deals with Pseudomonas aeruginosa PAO1. Nature of the experiment: Induction of iron chelation in Pseudomonas aeruginosa PAO1 assessed as increase in iron deficiency by measuring change in total ferric ion concentration at 5 uM by inductively coupled plasma mass spectrometry (reference value: 1.91 +/- 0.8 uM). In outline: (§1)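 PAO1 (OD600 0.05) was diluted 1:100 into ABTGC medium and grown 24 h at 37 °C with shaking, with compound; DFP at 20 μM was the reference. Pellets were washed twice in HEPES and lysed with lysozyme in 50 mM HEPES plus sonication for 30 min. Lysates were digested with 1 M nitric acid, centrifuged, and analysed by ICP-MS. Mean ± SD, triplicate.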

A short description of experiment [4]: Metal chelating activity assessed as negative logarithm of total free ferric ion concentration in a solution at 60 uM measured after 48 hrs in presence of CP645 probe and Fe-NTA by fluorescence spectrophotometry analysis.
Experiment [5] concerns Pseudomonas aeruginosa. Nature of the experiment: Inhibition of biofilm formation in multidrug resistant Pseudomonas aeruginosa FB at 20 uM relative to control. Format: functional.
The target of experiment [6] is Elastase (Pseudomonas aeruginosa (strain ATCC 15692 / PAO1 / 1C / PRS 101 / LMG12228)) (UniProt P14756). Kind of experiment: Inhibition of lasB fluorescence in Pseudomonas aeruginosa PAO1 transfected with GFP by measuring fluorescence intensity every 15 mins for 12 hrs by microtiter plate reader assay. The note with it: dose microM 1.25-20, time 12.0 hrs. The method, boiled down:
(§2)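 PAO1-gfp, PAO1-lasB-gfp, PAO1-rhlA-gfp or PAO1-pqsA-gfp reporters were grown overnight in LB, then diluted in ABTGC medium to OD600 0.02, with compound at 1.25–20 μM. Controls were 0.1% DMSO and a blank. OD600 and GFP fluorescence (ex 485/em 535 nm) were read every 15 min for at least 12 h at 37 °C; triplicate.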

For experiment [7], the system named is Pseudomonas aeruginosa. Kind of experiment: Inhibition of biofilm formation in multidrug resistant Pseudomonas aeruginosa 1121 at 10 uM relative to control. Format: functional.
Experiment [8] concerns Pseudomonas aeruginosa. Kind of experiment: Inhibition of biofilm formation in multidrug resistant Pseudomonas aeruginosa 1167 at 1.25 uM relative to control. Format: functional.
In experiment [9] the test system is Pseudomonas aeruginosa. Nature of the experiment: Antibacterial activity against Pseudomonas aeruginosa infected in African green monkey Vero cells assessed as cell survival at 20 uM pretreated for 24 hrs followed by cell addition and measured 4 hrs post-infection by MTT assay (reference value: 41.5%). Format: functional. The note with it: time 28 hrs. For orientation: Tetrazolium assays rely on reduction of a dye to a coloured formazan, in cell work by metabolically active cells.

The test system of experiment [10] is Pseudomonas aeruginosa. Kind of experiment: Antibacterial activity against Pseudomonas aeruginosa infected in human L02 assessed as cell survival at 20 uM pretreated for 24 hrs followed by cell addition and measured 4 hrs post-infection by MTT assay (reference value: 40.7%). The class given is functional. The note with it: time 28 hrs.
Experiment [11] has as its system Pseudomonas aeruginosa. Nature of the experiment: Inhibition of biofilm formation in multidrug resistant Pseudomonas aeruginosa 1129 at 1.25 uM relative to control. Format: functional.
For experiment [12], the system named is Pseudomonas aeruginosa PAO1. Nature of the experiment: Induction of iron chelation in Pseudomonas aeruginosa PAO1 assessed as increase in intracellular pyochelin level at 1.25 to 20 uM in presence of 50 uM FeCl3 by fluorescence microplate reader assay. The class given is cell-based. The note with it: dose microM 1.25-20. The method, boiled down: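 PAO1 overnight LB culture was diluted in ABTGC medium to OD600 0.02 ([…]), with compound at 0–20 μM, in medium containing 10 or 50 μM FeCl3. Plates were kept at 37 °C in a plate reader recording OD600, pyoverdine fluorescence (ex 400/em 447 nm) and pyochelin fluorescence (ex 350/em 430 nm). Triplicate.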

Experiment [13] is described as follows: Inhibition of GFP (unknown origin) at 1.25 to 20 uM by measuring fluorescence intensity every 15 mins for 12 hrs by microtiter plate reader assay. Particulars: dose microM 1.25-20, time 12.0 hrs. The method, boiled down:
as §2

Experiment [14] concerns Pseudomonas aeruginosa PAO1. Kind of experiment: Inhibition of quorum sensing system las in Pseudomonas aeruginosa PAO1 assessed as reduction in elastase production at 1.25 to 20 uM after 24 hrs by BODIPY fluorophore based fluorescence assay. Particulars: dose microM 1.25-20, time 24.0 hrs. The method, boiled down: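 PAO1 in LB at OD600 0.01 was incubated with compound (0–20 μM) for 24 h at 37 °C with shaking. The centrifuged supernatant was mixed with BODIPY FL-labelled DQ elastin substrate. Fluorescence (ex 490/em 520 nm) was read every 10 min for 5 h.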

Experiment [15] concerns Pseudomonas aeruginosa PAO1. Kind of experiment: Induction of iron chelation in Pseudomonas aeruginosa PAO1 assessed as increase in iron deficiency by measuring change in total ferric ion concentration at 1.25 uM by inductively coupled plasma mass spectrometry (reference value: 1.91 +/- 0.8 uM). The method, boiled down:
as §1

For experiment [16], the system named is Pseudomonas aeruginosa. Kind of experiment: Inhibition of biofilm formation in multidrug resistant Pseudomonas aeruginosa 1129 at 2.5 uM relative to control. Format: functional.
Experiment [17] deals with Pseudomonas aeruginosa. Nature of the experiment: Antibiofilm activity against Pseudomonas aeruginosa PAO1 assessed as inhibition of biofilm formation at 20 uM after 24 hrs by crystal violet staining based assay relative to control. The class given is functional. The method, boiled down: (§3)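 PAO1 (OD600 0.05) was cultured in ABTGC medium at 37 °C for 24 h with compound (1.25–20 μM for the dose series). Wells were PBS-washed three times, methanol-fixed for 30 min, air-dried, and stained with 0.1% crystal violet for 30 min. Stain was solubilized in 33% acetic acid and read at 570 nm. Compound stocks were […]. Run in triplicate.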

For experiment [18], the system named is Pseudomonas aeruginosa. Kind of experiment: Inhibition of biofilm formation in multidrug resistant Pseudomonas aeruginosa FB at 10 uM relative to control. The class given is functional.
The test system of experiment [19] is Pseudomonas aeruginosa. Kind of experiment: Inhibition of biofilm formation in multidrug resistant Pseudomonas aeruginosa FB at 5 uM relative to control. Format: functional.
Experiment [20] has as its system Pseudomonas aeruginosa. Kind of experiment: Inhibition of biofilm formation in multidrug resistant Pseudomonas aeruginosa 1129 at 10 uM relative to control. The class given is functional.
Experiment [21] deals with Pseudomonas aeruginosa. Kind of experiment: Antibiofilm activity against Pseudomonas aeruginosa PAO1 assessed as inhibition of biofilm formation after 24 hrs by crystal violet staining based assay. Format: functional, organism-based. Particulars: dose microM 1.25-20, time 24.0 hrs. In outline: as §3
The test system of experiment [22] is Pseudomonas aeruginosa PAO1. Nature of the experiment: Inhibition of quorum sensing system rhl in Pseudomonas aeruginosa PAO1 assessed as reduction in rhamnolipid production by orcinol assay. Particulars: dose microM 1.25-20. In outline:
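An overnight culture was diluted 1:100 into a defined minimal medium (0.6% glycerol, 25 μM FeSO4) with compound at 1.25–20 μM and grown 24 h at 37 °C with shaking. Supernatant was ether-extracted twice, dried, resuspended in water, and reacted with 0.19% orcinol in 50% H2SO4 at 80 °C for 30 min. A421 was read and normalized to OD600.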

The subject of experiment [23] is Pseudomonas aeruginosa. Kind of experiment: Inhibition of swarming motility of Pseudomonas aeruginosa PAO1 measured after 16 hrs. Particulars: dose microM 1.25-20, time 16.0 hrs. Format: functional, organism-based. The method, boiled down: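 LB plates with 0.5% agar, 0.5% casamino acids and 0.5% glucose contained compound at 0–20 μM. Plates were dried 1 h, then 1 μL PAO1 (OD600 1) was spotted on the centre. Incubation was 16 h at 37 °C; three independent experiments.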

The subject of experiment [24] is Pseudomonas aeruginosa. Kind of experiment: Inhibition of biofilm formation in multidrug resistant Pseudomonas aeruginosa FB at 1.25 uM relative to control. Format: functional.

The source made the active and inactive calls. The rule behind the calls is not given here.

Chain of Elastase (Pseudomonas aeruginosa (strain ATCC 15692 / PAO1 / 1C / PRS 101 / LMG12228)) (P14756 198-498 limits assumed): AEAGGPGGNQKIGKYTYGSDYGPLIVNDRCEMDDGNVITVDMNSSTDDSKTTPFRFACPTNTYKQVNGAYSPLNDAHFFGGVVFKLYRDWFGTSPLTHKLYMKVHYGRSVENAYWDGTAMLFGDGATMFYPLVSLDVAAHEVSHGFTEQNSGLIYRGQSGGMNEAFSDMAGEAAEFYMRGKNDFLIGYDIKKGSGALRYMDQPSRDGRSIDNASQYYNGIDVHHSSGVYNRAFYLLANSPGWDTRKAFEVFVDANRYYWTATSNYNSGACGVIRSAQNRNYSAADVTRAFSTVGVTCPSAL

As to `CCCCCCC(=O)NCc1c(O)c(=O)cc(C)n1C`, the results for the Activity entry (in the experiment with Pseudomonas aeruginosa [1]; in [3]; in experiment [15]) were “Dose-dependent effect”, 1.17 µM and 1.55 µM, respectively. The inhibition (in general, the change of the read-out against control, counted positive when it falls) at 10 µM in the experiment on Pseudomonas aeruginosa [2] worked out at 47.4%; in the experiment on Pseudomonas aeruginosa [7] it was 4.41%; with Pseudomonas aeruginosa [18] it was 18.4%; in the experiment on Pseudomonas aeruginosa [20], 30.4%. Besides, the pFe3+ in experiment [4] was found to be 22. Besides, the inhibition at 20 µM was 14.4% in the experiment with Pseudomonas aeruginosa [5] and 68.7% in the experiment on Pseudomonas aeruginosa [17]. Besides, the inhibition result (in [6]; in the experiment on Pseudomonas aeruginosa [21]; in [22]; in the experiment on Pseudomonas aeruginosa [23]) was “Dose-dependent effect” in each case. Moreover, the inhibition at 1.25 µM in the experiment on Pseudomonas aeruginosa [8] was 34.5%; in the experiment with Pseudomonas aeruginosa [11], 12.7%; in the experiment with Pseudomonas aeruginosa [24] it was -5.12%. The survival at 20 µM with Pseudomonas aeruginosa [9] is 96.4%; with Pseudomonas aeruginosa [10] it was 89.9%. The result in experiment [12] was inactive. Also, in experiment [13], the inhibition entry was “inactive”. Moreover, the inhibition entry in [14] was “Active”. Also, the inhibition at 2.5 µM in the experiment with Pseudomonas aeruginosa [16] is 21.3%. Moreover, the inhibition at 5 µM with Pseudomonas aeruginosa [19] worked out at 3.57%.
